# HSF1 activator: increases HSF-1 driven luciferase reporter signal. NIH3T3-HGL HSF-1 luciferase reporter, MG132, 8 h; 100% = twice DMSO control signal. activation, % at 9 µM. AID 504408. 1.7% of 300,000 active;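 active = mean replicate activation of at least 50% with a set share of replicates each reaching 50%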;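 also: 0% = median of the neutral control wells and 100% = twice that signal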
# 697 NFkB inh: inhibitors of the PMA/ionomycin-induced NF-kB reporter in 697 B cells; 697 B-cell NF-kB luciferase reporter, 16 h; inhibition, % at 4 µM; 0.33% of 330,000 active; AID 435022; in the data active = inhibition above about 35%
# GPR7 antag: antagonists of human GPR7 (neuropeptides B/W receptor 1); P48145; GPR7-expressing cells, fluorescence antagonist assay; inhibition, % at 4.4 µM; 1.1% of 290,000 active; AID 1861; in the data active = inhibition above about 16%, passing the limit was not always enough;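 also: cells stimulated with the agonist NPW; 0% = agonist with vehicle and 100% = vehicle without agonist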
# Target sequence (P48145 whole entry, looked up): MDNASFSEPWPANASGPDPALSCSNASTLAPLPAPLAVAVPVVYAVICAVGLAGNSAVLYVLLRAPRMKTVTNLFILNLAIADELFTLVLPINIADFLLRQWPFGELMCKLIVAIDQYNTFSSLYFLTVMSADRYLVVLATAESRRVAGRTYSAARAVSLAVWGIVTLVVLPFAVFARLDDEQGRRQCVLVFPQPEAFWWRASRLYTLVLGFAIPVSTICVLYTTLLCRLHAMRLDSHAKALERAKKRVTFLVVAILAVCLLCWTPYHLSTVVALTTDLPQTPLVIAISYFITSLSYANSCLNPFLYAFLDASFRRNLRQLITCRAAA
# Jurkat NFkB inh: lowers PMA/ionomycin-induced NF-kB signal in Jurkat cells; PMA/ionomycin-induced NF-kB luciferase reporter, luminescence; inhibition, % at 4 µM; 0.53% of 330,000 active; AID 435003; in the data active = inhibition above about 50%
# T cruzi inh: T. cruzi replication inhibition. inhibition, % (concentration not given with the values). T. cruzi beta-gal in NIH3T3, luminescence, 90 h. 1.4% of 300,000 active;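 active = mean inhibition across valid replicates above about 55%, limit read from the data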;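 also: signal also drops with host cell toxicity which is not excluded here; 0% = plate median of DMSO wells and 100% = zero luminescence signal; higher percent means less beta-gal luminescence so fewer parasites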
#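 System – NIH/3T3 host cells with β-galactosidase reporter T. cruzi · Doses – single 50 nL compound addition per well in DMSO · Reagent – 5000 T. cruzi trypomastigotes/well · Medium – Low-serum DMEM with 2% FBS · Timing – ≥90 h infection period, 3 h prior cell attachment · Evaluation – parasite load inhibition, % · Technique – GalScreen luminescence, 60 min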
# HSF1 inh: HSF1 inhibition; NIH3T3-HGL HSE-luciferase, MG132-induced, luminescence 8 h; active compounds read low; activity change, negative = inhibition, % at 7.5 µM (by protocol); 0.77% of 300,000 active;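 active = more than half of replicate wells show activity change below -50%, luminescence cut by over half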;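 also: luciferase reports HSF-1 transcriptional activity via heat shock element; 0% = median of DMSO wells and -100% = zero luminescence signal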
# * = called active by the depositor; / = no result shown. This is a sample that favours compounds with a hit; in the whole collection about 4.8% have one here.
SMILES,HSF1 activator,697 NFkB inh,GPR7 antag,Jurkat NFkB inh,T cruzi inh,HSF1 inh
CC[n+]1c(/C=C/N(C)c2ccccc2)sc2ccc(Cl)cc21,-11.1,-16.3,-4.5,24.4,65.1*,-10.4
CC1=CC(=C2C(=O)NC(=S)NC2=O)C=C(C(F)(F)F)N1C,-12.4,-14.0,-7.1,-2.5,-7.2,-6.3
S=C1CN=C(c2ccccc2)c2cc(Cl)ccc2N1,65.0*,-12.6,-11.4,1.8,6.3,32.3
Cn1ccc(NC(=O)CCl)n1,-4.1,-4.6,-9.6,10.1,-21.0,-3.3
Fc1ccc(C[n+]2c(-c3ccccc3)cc(-c3ccccc3)cc2-c2ccccc2)cc1,-7.9,-28.7,/,11.6,55.2*,-1.9
COc1cc(O)cc2c1C(=O)OC(C)CCCC(=O)CCC/C=C\2 (stereo unspecified),107.2*,-7.1,-0.2,-35.0,3.2,65.3
CCOc1ccccc1N1C(=O)CC(=O)NC1=O,9.1,-31.3,22.7,4.3,-16.9,3.6
O=C(CN1CCOCC1)c1cccc2ccccc12,-37.2,-3.9,-3.6,0.7,2.5,-7.1
CCN(CC)P(=O)(NC(=O)c1cccn1C)N(CC)CC,-88.7,15.8,3.1,11.4,-10.5,-84.5*
CCC(=NCc1cc(OC)cc(OC)c1)c1c(O)n(C)c(=O)n(C)c1=O,3.3,-48.7,-5.7,7.0,-5.8,-1.3
C[N+]1(CC2COC(c3ccco3)O2)CCCCC1 (stereo unspecified),-75.5,-24.3,5.3,5.4,-4.4,-66.4*
CCn1cc(CN2CCCC(C(=O)c3cccc(OC)c3)C2)c(C)n1 (stereo unspecified),-0.2,-1.2,-1.1,22.0,58.4*,-4.9
NC(Cc1ccccc1)c1nc2ccccc2[nH]1 (stereo unspecified),20.4,-45.4,-7.1,-34.1,-11.9,11.4
C[C@H]1CCCC(=O)CCC/C=C/c2cc(O)cc(O)c2C(=O)O1,23.9,0.7,-10.8,5.6,5.1,5.2
CN(Cc1c[nH]c2ccccc12)C1CCCCC1,26.4,-7.4,6.6,29.5,82.4*,-0.7
Clc1ccc(C[n+]2c(-c3ccccc3)cc(-c3ccccc3)cc2-c2ccccc2)cc1,0.6,6.4,/,41.1,56.3*,-8.3
CCOP(=O)(C(NC(=O)c1ccccc1Cl)=C(Cl)Cl)c1ccccc1 (stereo unspecified),90.3*,-27.6,3.5,-7.1,-3.1,31.2
CCCC/C(=N/O)c1c(C)[nH]c2ccccc12,27.0,15.7,-1.0,1.1,-9.8,-5.3
O=P(N1CCCCC1)(N1CCCCC1)C(Cl)(Cl)Cl,-0.3,5.2,-13.9,5.9,1.4,-1.6
O=C1CC(N2CC=C(c3ccc(F)cc3)CC2)C(=O)N1c1ccc(F)cc1 (stereo unspecified),-78.0,16.9,12.1,10.7,6.1,-70.6*
COc1cccc(NP2(=O)OCC(C)([N+](=O)[O-])CO2)c1 (stereo unspecified),-6.9,/,/,/,/,-6.9
CC(Cc1ccccc1)[n+]1cc(/N=C(\[O-])Nc2ccccc2)on1 (stereo unspecified),-3.2,17.6,-11.8,-9.1,7.4,-5.2
COC(=O)C1=C(c2ccc(OC(F)(F)F)cc2)C[C@@H]2CC[C@H]1N2C(=O)NCc1cccc2ccccc12,/,-1.5,/,1.4,/,/
OC(CC#CCN1CCCCCC1)(c1ccccc1)C1CCCC1 (stereo unspecified),6.0,11.9,6.0,12.5,23.0,-5.6
C[C@@H]1CCC2[C@@H](C)C(=O)O[C@@H]3OC4(C)CCC1[C@@]23OO4 (stereo partly specified),/,-29.2,/,1.0,/,/
SMILES,HSF1 activator,697 NFkB inh,GPR7 antag,Jurkat NFkB inh,T cruzi inh,HSF1 inh
COC1C(C)OC(OC2CC(C)(O)Cc3cc4c(c(O)c32)C(=O)c2c(O)cc3c(c2C4=O)OC2OC3(C)C(O)C(N(C)C)C2O)C(OC)C1(C)OC (stereo unspecified),71.3*,/,/,/,/,71.3*
Cc1nc2cc([N+](=O)[O-])ccc2c(=O)n1-c1ccccc1[N+](=O)[O-],26.7,9.8,1.5,8.8,59.3*,-1.1
O=C(Nc1cccc(Br)c1)c1c(O)c2c(n(Cc3ccccc3)c1=O)CCCC2,4.5,9.7,-16.4,-2.8,-10.2,-0.7
N#CC(C#N)=NNc1ccc(-n2ccc(C(F)(F)F)n2)cc1,-8.5,0.2,25.6*,10.5,41.8,-20.4
N#CC1=C(N)Oc2c(c(=O)oc3ccccc23)C1c1ccncc1 (stereo unspecified),/,-3.2,1.7,-8.9,/,/
COc1ccc(C2CN(C)CC2C(=O)c2ccc(F)cc2)cc1Cl (stereo unspecified),26.3,7.8,1.2,-8.6,27.6,10.3
O=C(c1c[nH]cc1-c1ccccc1)c1cccc2ccccc12,-11.1,-11.6,-0.3,-4.2,57.9*,-7.4
Cc1ccc(-c2nc3ccccc3c(=O)n2-c2ccncc2)cc1,-6.3,15.5,-5.8,-9.2,5.9,-3.8
Cc1nc2cc([N+](=O)[O-])ccc2c(=O)n1-c1ccc(Br)cc1,-5.1,7.3,-20.4,-3.3,-5.0,-3.2
COc1ccc(SCC2CN(C)CCC2c2ccc(F)cc2)cc1 (stereo unspecified),67.0*,-6.9,/,16.8,/,34.0
COc1ccc(-c2nc3ccccc3c(=O)n2-c2cccnc2)cc1,-76.1,18.9,-0.4,3.6,-8.5,-68.8*
COc1ccc(C2=NCC(=S)Nc3ccc(Cl)cc32)cc1OC,17.3,10.3,/,8.1,-8.0,8.8
Cc1cccnc1NC1=NCC(C)S1 (stereo unspecified),-6.4,-14.0,-8.7,-7.9,-17.5,-1.0
CCCc1nc2ccccc2c(=O)n1-c1ccc(OC)cc1,0.2,27.5,-6.9,5.6,-0.2,-9.0
O=[N+]([O-])c1ccccc1-c1cc(-c2ccccc2)cc(-c2ccccc2)[n+]1Cc1ccccc1Cl,-9.1,-7.1,/,-5.0,56.2*,-1.2
O=C1OCc2cc(N=Nc3c(O)[nH]c(=O)[nH]c3=O)ccc21,-5.1,8.7,-6.3,5.3,-0.3,0.1
CN(C)CC#CCC(O)(c1ccccc1)C1CCCC1 (stereo unspecified),15.2,-1.4,7.6,2.1,66.9*,9.6
COc1cc(C(c2c(C)[nH]n(-c3ccccc3)c2=O)c2c(C)[nH]n(-c3ccccc3)c2=O)cc(OC)c1OC,55.2*,4.6,5.3,11.7,-7.9,33.3
COc1ccc(-n2c(O)c(C(C)=NCCCn3ccnc3)c(=O)[nH]c2=O)cc1,-11.4,0.7,6.6,-0.2,-11.8,-15.3
CN1CC(C(=O)c2ccc(F)cc2)C(c2c(F)cccc2Cl)C1 (stereo unspecified),81.6*,5.3,8.7,-0.1,18.4,38.2
COc1ccccc1N1CCN(Cc2cccc(OC)c2O)CC1,87.9*,15.1,-15.2,-9.6,-3.2,60.5
c1ccc(-c2ccc(-c3n(-c4ccccn4)c4ccccc4[n+]3-c3ccccn3)cc2)cc1,29.5,/,8.3,/,59.9*,12.2

# Source: PubChem
